The subject of experiment [1] is Nakaseomyces glabratus. The experiment in a line: Antifungal activity against Candida glabrata ATCC 90030 after 48 hrs by broth microdilution method in presence of 2% glucose. Type of experiment: functional. The note with it: ATCC 90030, 48 h. In outline:
(§1)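 CLSI M27-A3 broth microdilution in RPMI 1640 (pH 7.0, 0.165 M MOPS) with glucose at 2%, 0.2%, 0.1%, 0.05% or 0.02%, or with 0.2% glycerol in place of glucose. Inoculum from 24-h SDA culture at 35°C, final 1 × 10^3 cells/ml. Incubated 48 h. MIC is the lowest concentration giving a prominent turbidity drop; OD600 also read against the growth control.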
(In general: Broth dilution looks for growth in wells or tubes with falling amounts of substance.)

Experiment [2] relates to Nakaseomyces glabratus. The experiment in a line: Antifungal activity against Candida glabrata ATCC 90030 after 48 hrs by broth microdilution method in presence of 0.2% glucose. Type of experiment: functional. The note with it: ATCC 90030, 48 h. An outline of the steps:
as §1

In experiment [3] the test system is Nakaseomyces glabratus. Briefly: Antifungal activity against Candida glabrata ATCC 90030 after 48 hrs by broth microdilution method in presence of 0.1% glucose. The following applies: ATCC 90030, 48 h. Type of experiment: functional. In outline: as §1
Experiment [4] deals with Nakaseomyces glabratus. Briefly: Antifungal activity against Candida glabrata ATCC 90030 after 48 hrs by broth microdilution method in presence of 0.05% glucose. Type of experiment: functional. The note with it: ATCC 90030, 48 h. An outline of the steps:
as §1

Experiment [5] concerns Nakaseomyces glabratus. The experiment in a line: Antifungal activity against Candida glabrata ATCC 90030 after 48 hrs by broth microdilution method in presence of 0.02% glucose. Type of experiment: functional. The following applies: ATCC 90030, 48 h. An outline of the steps:
as §1

Experiment [6] has as its system Nakaseomyces glabratus. Briefly: Antifungal activity against Candida glabrata ATCC 90030 after 48 hrs by broth microdilution method in presence of 0.2% glycerol. Type of experiment: functional. The following applies: ATCC 90030, 48 h. In outline:
as §1

For experiment [7], the system named is Nakaseomyces glabratus. The experiment in a line: Antifungal activity against Candida glabrata ATCC 90030 infected in ICR mouse assessed as fungal load in kidney at 0.5 mg/kg/day, sc for 8 days measured on day 8. The note with it: route subcutaneous.
Experiment [8] concerns Nakaseomyces glabratus. The experiment in a line: Antifungal activity against Candida glabrata ATCC 90030 infected in ICR mouse assessed as fungal load in kidney at 0.25 mg/kg/day, sc for 8 days measured on day 8. The following applies: route subcutaneous.
In experiment [9] the test system is Nakaseomyces glabratus. Briefly: Antifungal activity against Candida glabrata ATCC 90030 infected in ICR mouse assessed as fungal load in kidney at 0.125 mg/kg/day, sc for 8 days measured on day 8. The note with it: route subcutaneous.
Experiment [10] has as its system Nakaseomyces glabratus. The experiment in a line: Antifungal activity against Candida glabrata ATCC 90030 after 24 hrs by broth microdilution method in presence of 2% glucose. Type of experiment: functional. The note with it: ATCC 90030, 24 h.
Experiment [11] relates to Nakaseomyces glabratus. Briefly: Antifungal activity against Candida glabrata ATCC 90030 after 24 hrs by broth microdilution method in presence of 0.2% glucose. The note with it: ATCC 90030, 24 h. Type of experiment: functional.
Experiment [12] relates to Nakaseomyces glabratus. Briefly: Antifungal activity against Candida glabrata ATCC 90030 after 24 hrs by broth microdilution method in presence of 0.1% glucose. Type of experiment: functional. The note with it: ATCC 90030, 24 h.
Experiment [13] has as its system Nakaseomyces glabratus. The experiment in a line: Antifungal activity against Candida glabrata ATCC 90030 after 24 hrs by broth microdilution method in presence of 0.05% glucose. Type of experiment: functional. The note with it: ATCC 90030, 24 h.
The test system of experiment [14] is Nakaseomyces glabratus. Briefly: Antifungal activity against Candida glabrata ATCC 90030 after 24 hrs by broth microdilution method in presence of 0.02% glucose. Type of experiment: functional. The following applies: ATCC 90030, 24 h.
The subject of experiment [15] is Nakaseomyces glabratus. Briefly: Antifungal activity against Candida glabrata ATCC 90030 after 24 hrs by Almar blue assay in presence of 0.2% glucose. The note with it: ATCC 90030, 24 h.
Experiment [16] relates to Nakaseomyces glabratus. The experiment in a line: Antifungal activity against Candida glabrata ATCC 90030 after 48 hrs by Almar blue assay in presence of 0.2% glucosel. The following applies: ATCC 90030, 48 h.
Experiment [17] concerns Nakaseomyces glabratus. Briefly: Antifungal activity against Candida glabrata ATCC 90030 infected in ICR mouse assessed as fungal load in kidney at 2.5 mg/kg/day, sc for 8 days measured on day 8. The following applies: route subcutaneous. Type of experiment: functional. An outline of the steps:
(§2)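 Four-week-old male SPF ICR mice made neutropenic with cyclophosphamide ip, 200 mg/kg on day −3 and 100 mg/kg on day +1. Infected iv by tail vein with 7.68 × 10^6 CFU from an overnight SDA culture in saline. Dosed sc once daily for 8 days starting 2 h post-infection, 5 mice per group, saline controls. Kidneys harvested on day 8, homogenates plated on SDA with imipenem, 5 days at 35°C, log CFU counted, Dunnett test.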

The subject of experiment [18] is Nakaseomyces glabratus. The experiment in a line: Antifungal activity against Candida glabrata ATCC 90030 infected in ICR mouse assessed as fungal load in kidney at 5 mg/kg/day, sc for 8 days measured on day 8. Type of experiment: functional. The following applies: route subcutaneous. In outline: as §2
Experiment [19] has as its system Nakaseomyces glabratus. The experiment in a line: Antifungal activity against Candida glabrata ATCC 90030 infected in ICR mouse assessed as fungal load in kidney at 10 mg/kg/day, sc for 8 days measured on […]. Type of experiment: functional. The note with it: route subcutaneous.
Experiment [20] deals with Nakaseomyces glabratus. The experiment in a line: Antifungal activity against Candida glabrata ATCC 90030 assessed as growth inhibition at 0.0039 to 0.125 ug/ml after 48 hrs. Type of experiment: functional, organism-based. An outline of the steps: (§3)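 Inhibition curve in CLSI M27-A3 microdilution: RPMI 1640 with 0.2% glucose, MOPS-buffered to pH 7.0, final inoculum 1 × 10^3 cells/ml. OD600 was read on a microplate spectrophotometer at 24 h and 48 h. Percent inhibition was calculated relative to the growth-control well.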

In experiment [21] the test system is Nakaseomyces glabratus. Briefly: Antifungal activity against Candida glabrata ATCC 90030 assessed as growth inhibition at 0.0039 to 0.125 ug/ml after 24 hrs. Type of experiment: functional, organism-based. An outline of the steps:
as §3

In experiment [22] the test system is Nakaseomyces glabratus. Briefly: Antifungal activity against Candida glabrata ATCC 90030 infected in ICR mouse assessed as fungal load in kidney at 0.025 mg/kg/day, sc for 8 days measured on day 8. The following applies: route subcutaneous. Type of experiment: functional. An outline of the steps: (§4)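 Four-week-old male SPF ICR mice (n=5/group) were made neutropenic with cyclophosphamide 200 mg/kg ip on day −3 and 100 mg/kg on day +1. They were infected iv (tail vein) with 7.68 × 10^6 CFU/mouse in saline. Dosing was sc once daily for 8 days from 2 h post-infection; controls got saline. Day-8 kidney homogenates were plated on SDA with 0.1 mg/ml imipenem, 35°C, 5 days. Result is log CFU/kidneys, Dunnett test versus control.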

Experiment [23] deals with Nakaseomyces glabratus. Briefly: Antifungal activity against Candida glabrata ATCC 90030 infected in ICR mouse assessed as fungal load in kidney at 0.05 mg/kg/day, sc for 8 days measured on day 8. Type of experiment: functional. The following applies: route subcutaneous. An outline of the steps:
as §4

Experiment [24] relates to Nakaseomyces glabratus. Briefly: Antifungal activity against Candida glabrata ATCC 90030 infected in ICR mouse assessed as fungal load in kidney at 0.1 mg/kg/day, sc for 8 days measured on day 8. Type of experiment: functional. The note with it: route subcutaneous. In outline:
as §4

The source made the active and inactive calls. The rule behind the calls is not given here. *1 amine or outer side, *2 acyl side, *3 side chain or, on linkers, in order; H or OH if unused. Where a SMILES comes first, the peptide text is derived from it. Bridges are numbered along the chain shown (N, C = ends). [ ]: non-standard residue; d: D form. The star is where a group is joined. hTyr(3S-OH,4S-OH,3'-OSO3H) = N[C@H](C(=O)O)[C@H](O)[C@@H](O)c1ccc(O)c(OS(=O)(=O)O)c1; Orn(4R-OH,5R-OH) = O=C([C@H](C[C@@H](O)[C@@H](O)N[*:3])N[*:1])[*:2]; Pro(3S-OH,4S-Me) = C[C@H]1CN[C@H](C(=O)O)[C@H]1O; X1 = CCCCCOc1ccc(-c2cc(-c3ccc(C(=O)*)cc3)no2)cc1; Gln(3R-OH) = NC(=O)C[C@@H](O)[C@H](N)C(=O)O; Hyp = O=C(O)[C@@H]1C[C@@H](O)CN1

In the case of `C[C@@H]1[C@H](O)[C@@H](C)/C=C/C=C/C=C/C=C/C=C/C=C/C=C/[C@H](O[C@@H]2O[C@H](C)[C@@H](O)[C@H](N)[C@@H]2O)C[C@@H]2O[C@](O)(C[C@@H](O)C[C@@H](O)[C@H](O)CC[C@@H](O)C[C@@H](O)CC(=O)O[C@H]1C)C[C@H](O)[C@H]2C(=O)O` [AMPHOTERICIN B], the minimal inhibitory concentration (MIC) (commonly the lowest concentration found to suppress growth) in the experiment with Nakaseomyces glabratus [1] turned out to be 2 µg/mL; with Nakaseomyces glabratus [2], 2 µg/mL; in the experiment with Nakaseomyces glabratus [3] it was 2 µg/mL; in the experiment on Nakaseomyces glabratus [4] it was 2 µg/mL; in the experiment with Nakaseomyces glabratus [5], 2 µg/mL; with Nakaseomyces glabratus [6], 1 µg/mL. Also, the log10cfu with Nakaseomyces glabratus [7] is recorded as 2.93; in the experiment with Nakaseomyces glabratus [8], 4.53; in the experiment on Nakaseomyces glabratus [9], 4.61.
For `CCCCCOc1ccc(-c2cc(-c3ccc(C(=O)N[C@H]4C[C@@H](O)[C@@H](O)NC(=O)[C@@H]5[C@@H](O)[C@@H](C)CN5C(=O)[C@H]([C@H](O)CC(N)=O)NC(=O)[C@H]([C@H](O)[C@@H](O)c5ccc(O)c(OS(=O)(=O)O)c5)NC(=O)[C@@H]5C[C@@H](O)CN5C(=O)[C@H]([C@@H](C)O)NC4=O)cc3)no2)cc1` [MICAFUNGIN] (X1-[Orn(4R-OH,5R-OH)]T[Hyp][hTyr(3S-OH,4S-OH,3'-OSO3H)][Gln(3R-OH)][Pro(3S-OH,4S-Me)]; lactam 1-C), the MIC came to 0.125 µg/mL in the experiment on Nakaseomyces glabratus [6]; 0.0625 µg/mL in the experiment with Nakaseomyces glabratus [10]; 0.0625 µg/mL with Nakaseomyces glabratus [11]; 0.0625 µg/mL with Nakaseomyces glabratus [12]; 0.0625 µg/mL in the experiment on Nakaseomyces glabratus [13]; 0.125 µg/mL with Nakaseomyces glabratus [14]. The minimum inhibitory concentration (MIC) with Nakaseomyces glabratus [15] and with Nakaseomyces glabratus [16] was 0.0625 µg/mL throughout. For the same compound, the log10cfu in the experiment with Nakaseomyces glabratus [7] was found to be 3.59; in the experiment on Nakaseomyces glabratus [8] it was 5.21; in the experiment on Nakaseomyces glabratus [9], 5.13.
Regarding `OC(Cn1cncn1)(Cn1cncn1)c1ccc(F)cc1F` [FLUCONAZOLE], the MIC in the experiment on Nakaseomyces glabratus [1] was found to be 16 µg/mL; with Nakaseomyces glabratus [2] it was 8 µg/mL; in the experiment with Nakaseomyces glabratus [3], 8 µg/mL; in the experiment with Nakaseomyces glabratus [4], 8 µg/mL; in the experiment on Nakaseomyces glabratus [5] it was 4 µg/mL; with Nakaseomyces glabratus [6], 4 µg/mL. Moreover, in the experiment on Nakaseomyces glabratus [16], the MIC amounted to 16 µg/mL. The log10cfu in the experiment with Nakaseomyces glabratus [17] is on record as 4.96; with Nakaseomyces glabratus [18] it was 5.33; in the experiment on Nakaseomyces glabratus [19], 4.62.
`N=C(N)c1ccc(OCCCC2CCN(CCCOc3ccc(C(=N)N)cc3)CC2)cc1`: the outcome with Nakaseomyces glabratus [20] and with Nakaseomyces glabratus [21] was Active. Moreover, the MIC was greater than 0.125 µg/mL with Nakaseomyces glabratus [1]; 0.0039 µg/mL in the experiment with Nakaseomyces glabratus [2]; 0.0039 µg/mL with Nakaseomyces glabratus [3]; 0.001 µg/mL with Nakaseomyces glabratus [4]; 0.001 µg/mL in the experiment with Nakaseomyces glabratus [5]; 0.0005 µg/mL with Nakaseomyces glabratus [6]. The log10cfu in the experiment with Nakaseomyces glabratus [22] stood at 4.3; with Nakaseomyces glabratus [23] it was 4; with Nakaseomyces glabratus [24], 3.86.

The values are drawn from ChEMBL document CHEMBL1649313, “T-2307 shows efficacy in a murine model of Candida glabrata infection despite in vitro trailing growth phenomena” (2010).
